Screening data deposited in PubChem by several laboratories.
SENP8 block-1 = blocks the human protease SENP8; purified SENP8, Z-RLRGG-aminoluciferin cleavage, luminescence; inhibition, % at 10 µM; hit rate 1.2% among 330,000; AID 2540; in the data active = inhibition above about 50%
SENP8 block-2 = inhibitors of human SENP8 protease; inhibition, % at 20 µM; Q96LD8; recombinant SENP8, Nedd8 substrate fluorescence; hit rate 0.64% among 360,000; in the data active = inhibition mostly above about 40%, no sharp cut-off; inactive = mostly below about 27%
SENP7 block = SENP7 protease inhibition | hit rate 1.5% among 330,000 | inhibition, % at 5 µM | recombinant SENP7, Z-RLRGG-aminoluciferin luminescence, 40 min | Q9BQF6;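 active = inhibition above about 50% at the single test dose, limit read from the data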;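 also: plate controls were DMSO with enzyme for no effect and no enzyme buffer wells for full effect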
SENP6 block = inhibitors of human SENP6 protease | inhibition, % at 10 µM | Q9GZR1 | Recombinant SENP6 catalytic domain, aminoluciferin luminescence | hit rate 1.8% among 330,000;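 active = inhibition above about 50% at the single tested dose, limit read from the data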;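 also: plate controls were DMSO wells with enzyme for no effect and DMSO wells lacking enzyme for full effect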
Target sequence (Q9GZR1 628-1112 limits assumed): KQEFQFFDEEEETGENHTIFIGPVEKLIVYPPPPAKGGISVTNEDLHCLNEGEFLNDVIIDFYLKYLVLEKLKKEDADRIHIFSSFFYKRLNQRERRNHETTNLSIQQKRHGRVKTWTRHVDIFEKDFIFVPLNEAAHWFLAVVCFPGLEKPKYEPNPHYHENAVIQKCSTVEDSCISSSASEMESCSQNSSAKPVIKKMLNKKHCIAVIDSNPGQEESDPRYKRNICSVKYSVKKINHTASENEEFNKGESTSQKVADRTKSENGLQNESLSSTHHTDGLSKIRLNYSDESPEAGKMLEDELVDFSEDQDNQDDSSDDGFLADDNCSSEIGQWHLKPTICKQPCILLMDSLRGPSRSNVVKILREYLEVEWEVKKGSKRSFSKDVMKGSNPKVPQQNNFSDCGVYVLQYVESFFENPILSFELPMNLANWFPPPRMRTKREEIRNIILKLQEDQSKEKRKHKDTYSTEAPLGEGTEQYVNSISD
SENP1 FRET inh = inhibitors of human SENP1 SUMO protease catalytic domain. inhibition, % at 10 µM. recombinant SENP1 catalytic domain, CyPet-SUMO1-YPet FRET cleavage. AID 624204. hit rate 0.21% among 360,000. Q9P0U3;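 active = inhibition at least 30% at 10 µM, raw YFP signal under a set limit, fluorescence ratio 0.5 to 1.5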;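 also: 0% = enzyme with DMSO and 100% = no enzyme wells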
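System: Recombinant human SENP1 catalytic domain, His6-tagged | Incubation: Enzyme reaction for 50 min at room temperature, dark | Medium: Tris pH 8 with BME, BSA, NP40 and catalase | Also added: 25 nM SUMO1 FRET substrate | Compound: 10 µM single point, 0.5% DMSO | Measured by: FRET fluorescence in CFP and YFP emission channels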
HSP90 refold inh = inhibitors of HSP90 luciferase refolding in rabbit reticulocyte lysate; AID 1789; inhibition, % at 5.6 µM; hit rate 0.91% among 290,000; luciferase refolding luminescence, 3 h;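 active = inhibition above the screen-wide mean plus 3 SD, computed separately per campaign, cut at about 16% in these data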;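 also: 0% = DMSO wells and 100% = 60 µM geldanamycin wells; inhibitors lower the luminescence because luciferase stays unfolded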
HSP90 confirm = confirmation of HSP90 inhibitors; shares compounds with HSP90 refold inh; rabbit reticulocyte lysate, luciferase refolding luminescence, 3 h; inhibition, % at 5.9 µM; hit rate 64% among 2,300; AID 1846; in the data active = inhibition above about 18%;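 also: 0% = vehicle wells and 100% = reference inhibitor wells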
luciferase ctr = blocks native firefly luciferase in HSP90 counter-screen. shares compounds with HSP90 refold inh. purified native firefly luciferase, luminescence. inhibition, % at 5.9 µM. hit rate 48% among 2,300. AID 1847;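 active = inhibition above the mean inhibition of all tested sample wells plus 3 SD, cut at about 10% in these data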;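 also: 0% = DMSO with luciferase and 100% = wells lacking luciferase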
Numbers without * were called inactive; x = no result given. Sampled rows, rich in hits. Any-hit rate of the full collection: about 2.9%.

SMILES	SENP8 block-1	SENP8 block-2	SENP7 block	SENP6 block	SENP1 FRET inh	HSP90 refold inh	HSP90 confirm	luciferase ctr
CC1(C)C(=O)NCCN1C(=O)CC1C(=O)NCCN1CC(c1ccccc1)c1ccccc1 (centres undefined)	-3	-42	-5	-25	-16	24*	-2	-3
O=C(Nc1ccccc1)c1cn2ccccc2n1	82*	28	91*	90*	3	37*	59*	41*
Cc1noc(C)c1COC(=O)c1csc2c1CCC(C)C2 (centres undefined)	-8	14	1	-4	1	x	x	x
COc1cc2ccc(C(C)=NNC(N)=S)cc2cc1OC	x	-1	x	x	3	x	x	x
O=C(O)c1ccc(N/C(=N\S(=O)(=O)c2ccc(Cl)cc2)c2ccccc2)cc1	-9	16	-4	-21	3	6	x	x
Cc1nnc(SCC(=O)Nc2ncc3c(n2)CC(c2ccccc2)CC3=O)s1 (centres undefined)	-8	11	1	-23	2	35*	-3	-6
Cc1ccccc1NC1=C/C(=N\S(=O)(=O)c2ccc(C(=O)O)cc2)c2ccccc2C1=O	95*	88*	69*	94*	2	98*	96*	-11
O=C(N/N=C/c1ccc(O)c(O)c1)N/N=C/c1ccc(O)c(O)c1	0	18	8	-21	1	0	x	x
COCCNc1c(-c2ccc(OC)c(OC)c2)nc2ccc(Cl)cn12	0	-391	8	14	-23	20*	-7	-7
COc1cccc2c1C(=O)c1ccc3ccccc3c1C2=O	22	-94	20	23	3	26*	-1	-24
O=C(N/N=C/c1cccnc1)c1ccc(NC(=O)c2ccc(Cl)cc2)cc1	3	3	-3	7	-5	20*	-5	-12
CC(C)(C)c1ccc(C(=O)Nc2cccc3c(=O)[nH][nH]c(=O)c23)cc1	x	-285	x	x	-32	47*	62*	21*
O=C(O)c1cc(N/N=C/c2cccnc2)ccc1Cl	15	12	12	43	5	30*	39*	-4
COCCCNC(=O)c1cccc2c(-c3ccnn3C)coc12	x	5	x	x	-3	x	x	x
CN(C)S(=O)(=O)c1ccc(Cl)c(NC(=O)COC(=O)/C=C/c2ccco2)c1	3	8	14	-12	0	3	x	x
CC1CC(C)CN(S(=O)(=O)c2ccc3c(c2)CC(=O)N3)C1 (centres undefined)	3	10	1	7	-1	x	x	x
Cc1nnc(N2C(=O)C(O)=C(C(=O)c3ccco3)C2c2ccc(F)cc2)s1 (centres undefined)	-4	-34	6	10	9	2	x	x
NCCNC(=O)c1ncsc1-c1cccc(F)c1	-4	9	4	-4	1	x	x	x
CCOC(=O)N/N=C/c1cn(CCCOc2ccc(C)cc2)c2ccccc12	-7	15	-11	-10	2	18*	9	-7
COC(=O)C1=C(C)N(c2ccc(Cl)c(Cl)c2)C(=O)C1	1	-6	-1	5	-68	2	x	x
C=CCn1c(C)cc(C(=O)Cn2nc(C(=O)O)c3ccccc3c2=O)c1C	10	-5	0	14	1	51*	71*	20*
Fc1ccc(CSc2nc3ncccc3[nH]2)cc1	6	9	48	33	-1	1	x	x
CCc1nc2c(OCC(=O)C(C)(C)C)cccn2c1N(C)C(=O)CC(C)C	x	20	x	x	-4	x	x	x
COc1ccccc1C(=O)COC(=O)c1ccccc1O	-10	0	12	15	1	-6	x	x
COCCn1c(C)cc(C(=O)Cn2nc(C(=O)O)c3ccccc3c2=O)c1C	1	0	0	12	1	67*	75*	1
SMILES	SENP8 block-1	SENP8 block-2	SENP7 block	SENP6 block	SENP1 FRET inh	HSP90 refold inh	HSP90 confirm	luciferase ctr
O=C(C[C@@H]1C/C=C\CC[C@H](Cc2ccc(F)cc2)C(=O)OC[C@@H]2CCCN2C1=O)N[C@H](CO)Cc1ccccc1	-3	-2	10	17	3	x	x	x
CC(=O)Nc1cccc(-c2cc(-c3c(Cl)cccc3Cl)no2)c1	6	-27	5	1	1	19*	-9	-12
CCc1ccc(Nc2n[n+](-c3ccccc3)c(-c3ccc(N(CC)CC)cc3)s2)cc1	-10	-481	5	-16	12	20*	46*	-18
O=C(OCc1ccccn1)c1ccc(COc2ccc3ccccc3c2)o1	5	26	-4	26	-2	45*	63*	-11
Cc1nnc(N/N=C/c2cc([N+](=O)[O-])c(N3CCC(C)CC3)cc2N2CCC(C)CC2)n1N	-3	34	4	17	0	76*	-9	-9
O=C(NC1CCCCC1)C(c1ccccc1)N(Cc1ccco1)C(=O)c1csnn1 (centres undefined)	3	3	-3	-13	1	-1	x	x
COCCNc1c(-c2cc3ccc(C)c(C)c3[nH]c2=O)nc2ccccn12	-11	-16	-9	-2	-1	21*	-7	-15
CSCCC(C(=O)NC1CCCC1)n1c(-c2ccccn2)nc2ccccc21 (centres undefined)	x	-31	x	x	1	x	x	x
O=c1oc2cc(OCc3c(F)cccc3Cl)ccc2cc1-c1ccccn1	-10	-389	-11	-27	-58	-1	x	x
Cc1c(O)ccc(C(=O)CN2CCN(Cc3ccc4c(c3)OCO4)CC2)c1O	x	-38	x	x	-3	84*	-7	-11
Oc1ccccc1C=NCCN=Cc1ccccc1O	-1	17	5	8	-5	2	x	x
CCOc1ccc(NC(=O)CN(C)C(=O)c2ccccc2OCCOc2ccccc2)cc1OCC	-5	5	-1	-7	1	x	x	x
N#CCC(=O)N/N=C\c1cccc(OC/C=C/c2ccccc2)c1	-2	-7	-7	-3	2	21*	26*	-26
O=C(NNS(=O)(=O)c1ccc(F)cc1)C1CC(c2cccnc2)=NO1 (centres undefined)	-8	-2	-6	5	1	21*	3	0
CCOc1ccc2c(c1)C(C)=CC(C)(C)N2S(=O)(=O)c1ccc(F)cc1	7	19	5	13	0	0	x	x
O=C(c1cn(-c2ccccc2)nc1-c1ccc(F)cc1)N1CCOCC1	11	9	0	-28	1	3	x	x
